Laboratory results taken from ChEMBL document CHEMBL4382241, “Synthesis and evaluation of third generation vitamin D3 analogues as inhibitors of Hedgehog signaling” (Eur J Med Chem, 2019).
Values after ≈ are worked out from the molar mass of the structure shown. Active and inactive are the calls of the source. The calls are words filed in the database; no cut-off is given here.

Assays:
Mus musculus [1] = species: Mus musculus; assay: Inhibition of Hedgehog signaling pathway in VDR-deficient mouse C3H10T1/2 cells assessed as reduction in oxysterol-induced Gli1 mRNA expression at 5 uM after 24 hrs by q-PCR analysis
Mus musculus [2] = species: Mus musculus; assay: Inhibition of Hedgehog signaling pathway in VDR-deficient mouse C3H10T1/2 cells assessed as change in CYP24A1 mRNA expression at 5 uM after 24 hrs by q-PCR analysis; parameters: scale not given: the % may be the effect or the level left
[3] = Inhibition of Hedgehog signaling pathway in Sufu-deficient mouse C3H10T1/2 cells assessed as reduction in oxysterol-induced Gli1 mRNA expression after 24 hrs by q-PCR analysis; details: C3H 10T1/2, 24 h
[4] = Clearance in human liver microsomes assessed per mg protein at 1 uM by LC-MS/MS analysis
Mus musculus [5] = species: Mus musculus; assay: Inhibition of Hedgehog signaling pathway in Sufu-deficient mouse C3H10T1/2 cells assessed as reduction in oxysterol-induced Gli1 mRNA expression at 5 uM after 24 hrs by q-PCR analysis
[6] = Inhibition of Hedgehog signaling pathway in mouse C3H10T1/2 cells assessed as reduction in oxysterol-induced Gli1 mRNA expression after 24 hrs by q-PCR analysis; format: cell-based; details: C3H 10T1/2, 24 h
[7] = Half life in human liver microsomes at 1 uM by LC-MS/MS analysis
[8] = Kinetic solubility of the compound in pH 4 phosphate buffered saline; format: physicochemical; details: read-out: Kinetic_solubility
How it was run: (§1)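 Kinetic solubility was run in PBS at pH 4.0 and at pH 7.4 under a standard contract protocol. Compound concentration was measured by LC-MS/MS.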

Mus musculus [9] = species: Mus musculus; assay: Inhibition of Hedgehog signaling pathway in Sufu-deficient mouse C3H10T1/2 cells assessed as change in CYP24A1 mRNA expression at 5 uM after 24 hrs by q-PCR analysis; parameters: scale not given: the % may be the effect or the level left
[10] = target: T1, Vitamin D3 receptor (Mus musculus) (UniProt P48281); assay: Activation of VDR in mouse C3H10T1/2 cells assessed as change in Cyp24A1 mRNA expression at 5 uM after 24 hrs by q-PCR analysis relative to control; format: cell-based
T1 sequence (whole entry): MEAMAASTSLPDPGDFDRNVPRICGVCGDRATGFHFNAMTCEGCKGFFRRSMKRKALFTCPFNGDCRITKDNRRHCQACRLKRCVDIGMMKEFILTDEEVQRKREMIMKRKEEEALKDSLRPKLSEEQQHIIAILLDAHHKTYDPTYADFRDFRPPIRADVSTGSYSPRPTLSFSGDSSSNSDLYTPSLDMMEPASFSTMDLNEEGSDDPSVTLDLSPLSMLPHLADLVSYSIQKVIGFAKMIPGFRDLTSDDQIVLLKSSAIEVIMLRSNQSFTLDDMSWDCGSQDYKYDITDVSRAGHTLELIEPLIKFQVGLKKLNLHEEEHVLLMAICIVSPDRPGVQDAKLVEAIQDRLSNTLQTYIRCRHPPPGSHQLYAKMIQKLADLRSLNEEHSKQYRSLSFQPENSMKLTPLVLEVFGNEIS

[11] = Inhibition of Hedgehog signaling pathway in VDR-deficient mouse C3H10T1/2 cells assessed as reduction in oxysterol-induced Gli1 mRNA expression after 24 hrs by q-PCR analysis; details: C3H 10T1/2, 24 h
[12] = Kinetic solubility of the compound in pH 7.4 phosphate buffered saline; format: physicochemical; details: read-out: Kinetic_solubility; how it was run: as §1
[13] = Inhibition of Hedgehog signaling pathway in mouse ASZ001 cells assessed as reduction in […] Gli1 mRNA expression after 48 hrs by q-PCR analysis; format: cell-based; details: ASZ001, 48 h
Mus musculus [14] = species: Mus musculus; assay: Inhibition of Hedgehog signaling pathway in mouse C3H10T1/2 cells assessed as residual oxysterol-induced Gli1 mRNA expression at 5 uM after 24 hrs by q-PCR analysis relative to oxysterol alone
Vitamin D3 receptor = target: T2, Vitamin D3 receptor (Mus musculus, UniProt P48281); assay: Activation of VDR in mouse ASZ001 cells assessed as change in Cyp24A1 mRNA expression after 48 hrs by q-PCR analysis; format: cell-based
T2 sequence (P48281 whole entry): T1 sequence (whole entry)
How it was run: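 In ASZ001 cells, full dose-response Cyp24A1 mRNA measurement by qPCR was done relative to DMSO control (1.0). EC50 values are mean ± SEM of at least two separate experiments performed in triplicate.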

[15] = target: T1, Vitamin D3 receptor (Mus musculus); assay: Activation of VDR in mouse ASZ001 cells assessed as change in Cyp24A1 mRNA expression at 5 uM after 48 hrs by q-PCR analysis relative to control; format: cell-based
Medulloblastoma cell = assay: Antiproliferative activity against medulloblastoma cells derived from conditional patched knockout mouse after 48 hrs by [3H]-thymidine incorporation assay; format: functional
How it was run: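 Primary tumour cells from Math1-Cre;Ptc fl/fl medulloblastoma were isolated and cultured in vitro, then incubated with analogue for 48 h in a proliferation assay. GI50 is mean ± SEM of at least two separate experiments performed in triplicate.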

Mus musculus [16] = species: Mus musculus; assay: Inhibition of Hedgehog signaling pathway in Sufu-deficient mouse C3H10T1/2 cells assessed as reduction in oxysterol-induced Gli1 mRNA expression at 1 uM after 24 hrs by q-PCR analysis
Mus musculus [17] = species: Mus musculus; assay: Inhibition of Hedgehog signaling pathway in VDR-deficient mouse C3H10T1/2 cells assessed as change in CYP24A1 mRNA expression at 1 uM after 24 hrs by q-PCR analysis; parameters: scale not given: the % may be the effect or the level left
[18] = target: T1, Vitamin D3 receptor (Mus musculus); assay: Activation of VDR in mouse ASZ001 cells assessed as change in Cyp24A1 mRNA expression at 1 uM after 48 hrs by q-PCR analysis relative to control; format: cell-based
[19] = target: T1, Vitamin D3 receptor (Mus musculus); assay: Activation of VDR in mouse ASZ001 cells assessed as change in Cyp24A1 mRNA expression at 2.5 uM after 48 hrs by q-PCR analysis relative to control; format: cell-based

SMILES	CLH [4]	IC50 [6] [µM]	half-life at 1 µM ([7]; liver microsomes) [min]	solubility kinetic [8] [µg/mL]	Activity [10] [%]	solubility kinetic [12] [µg/mL]	IC50 [13] [µM]	% Gli1 activity (Mus musculus [14]) [%]	EC50 (Vitamin D3 receptor) [µM]	Activity [15] [%]	GI50 (Medulloblastoma cell) [µM]	other results
CC(C)CCC[C@@H](C)[C@H]1CC[C@H]2[C@@H](Nc3ccc(O)cc3)CCC[C@]12C	12	0.4	57	0.00062 (≈ 0.00173 µM)	45	0.0026 (≈ 0.00727 µM)	–	–	–	–	–	inhibition (Mus musculus [1]): inactive; Activity (Mus musculus [2]): 8.1%; IC50 [3]: 3.1 µM; Hedgehog inhibition activity call (active/not active) (Mus musculus [5]): inactive; Activity (Mus musculus [9]): 1.2%; IC50 [11]: 3.9 µM
COC(C)(C)CCC[C@@H](C)[C@H]1CC[C@H]2[C@H](CNc3cccc(O)c3)CCC[C@]12C	16	1.1	43	0.06 (≈ 0.149 µM)	27	0.12 (≈ 0.299 µM)	0.7	3.7	0.6	2400	–	–
C[C@H](CCCC(C)(C)O)[C@H]1CC[C@H]2[C@@H](OC(=O)c3cccc(O)c3)CCC[C@]12C	15	1.6	47	0.048 (≈ 0.119 µM)	27000	0.031 (≈ 0.077 µM)	0.4	2.9	0.4	> 30000	> 10	–
CC(C)CCC[C@@H](C)[C@H]1CC[C@H]2[C@@H](OC(=O)c3cccc(O)c3)CCC[C@]12C	< 3	–	> 231	0.16 (≈ 0.414 µM)	–	0.67 (≈ 1.73 µM)	–	–	–	–	> 10	–
COC(C)(C)CCC[C@@H](C)[C@H]1CC[C@H]2[C@@H](Nc3cccc(O)c3)CCC[C@]12C	< 3	2.3	> 231	0.017 (≈ 0.0439 µM)	89	0.014 (≈ 0.0361 µM)	0.6	3.3	0.7	11000	–	–
CC(C)CCC[C@@H](C)[C@H]1CC[C@H]2[C@@H](NC(=O)c3cccc(O)c3)CCC[C@]12C	< 3	–	> 231	0.27 (≈ 0.7 µM)	–	0.68 (≈ 1.76 µM)	–	–	–	–	–	–
C[C@H](CCCC(C)(C)O)[C@H]1CC[C@H]2[C@H](CNc3cccc(O)c3)CCC[C@]12C	–	1.7	–	–	34	–	1.3	4.1	> 10	8.4	1.6	–
CC(C)CCC[C@@H](C)[C@H]1CC[C@H]2[C@@H](NCc3ccc(O)cc3)CCC[C@]12C	–	3.1	–	–	24	–	0.3	4.6	–	1.1	–	–
C[C@H](CCCC(C)(C)O)[C@H]1CC[C@H]2[C@@H](Nc3cccc(O)c3)CCC[C@]12C	–	1.3	–	–	> 30000	–	0.1	5.9	0.1	> 30000	5.3	–
CS(=O)(=O)c1ccc(C(=O)Nc2ccc(Cl)c(-c3ccccn3)c2)c(Cl)c1 [VISMODEGIB]	–	0.082	–	–	–	–	0.04	0.9	–	–	–	Hedgehog inhibition activity call (active/not active) (Mus musculus [5]): Active; inhibition (Mus musculus [16]): inactive
CCC(CC)(c1ccc(OCC(O)CO)c(C)c1)c1ccc(OCC(O)C(C)(C)C)c(C)c1 (centres undefined) [LG-190178]	–	0.00025	–	–	–	–	0.00023	–	0.0077	–	–	Activity (Mus musculus [17]): 250%; Activity [18]: 13000%; IC50 [11]: 1.9 µM
COC(C)(C)CCC[C@@H](C)[C@H]1CC[C@H]2[C@@H](OC(=O)c3cccc(O)c3)CCC[C@]12C	15	1.6	–	0.0027 (≈ 0.00648 µM)	14	0.0023 (≈ 0.00552 µM)	1	0.7	> 10	14	–	half-life at 1 µM ([7]; microsomes): 49 min
C[C@H](CCCC(C)(C)O)[C@H]1CC[C@H]2[C@@H](Nc3ccc(O)cc3)CCC[C@]12C	–	0.89 to 0.9	–	2.4 (≈ 6.42 µM)	15000	0.0042 (≈ 0.0112 µM)	0.2	11	0.6	> 30000	2.2	inhibition (Mus musculus [1]): inactive; Activity (Mus musculus [2]): 140%; IC50 [3]: 2.9 µM; Hedgehog inhibition activity call (active/not active) (Mus musculus [5]): inactive; Activity (Mus musculus [9]): 51%; IC50 [11]: 4.9 µM
COc1ccc(N[C@H]2CCC[C@]3(C)[C@@H]([C@H](C)CCCC(C)C)CC[C@@H]23)cc1	–	–	–	–	2.4	–	–	73	–	–	–	–
C=C1CC[C@H](O)C/C1=C/C=C1\CCC[C@]2(C)[C@@H]([C@H](C)CCCC(C)C)CC[C@@H]12 [CHOLECALCIFEROL]	–	–	–	–	–	–	–	–	0.9	–	5.8	inhibition (Mus musculus [1]): inactive; Activity (Mus musculus [2]): 5.5%; IC50 [3]: > 10 µM; inhibition (Mus musculus [5]): inactive; Activity (Mus musculus [9]): 2.9%; IC50 [11]: 4.5 µM
CC(C)CCC[C@@H](C)[C@H]1CC[C@H]2[C@@H](Nc3ccc4c(c3)OCO4)CCC[C@]12C	–	–	–	–	6.1	–	–	110	–	–	–	–
C[C@H](CCCC(C)(C)O)[C@H]1CC[C@H]2[C@H](CNc3ccc(O)cc3)CCC[C@]12C	–	0.4	–	–	6.1	–	0.5	5.6	1.3	140	–	–
CC(C)CCC[C@@H](C)[C@H]1CC[C@H]2[C@H](Nc3ccc(O)cc3)CCC[C@]12C	< 3	–	> 231	0.00075 (≈ 0.0021 µM)	–	0.00026 (≈ 0.000727 µM)	–	–	–	–	2.1	–
CC(C)CCC[C@@H](C)[C@H]1CC[C@H]2[C@@H](Nc3ccccc3)CCC[C@]12C	–	–	–	–	1.2	–	–	98	–	–	–	–
COc1cccc(N[C@H]2CCC[C@]3(C)[C@@H]([C@H](C)CCCC(C)C)CC[C@@H]23)c1	–	–	–	–	1.9	–	–	110	–	–	–	–
CC(C)CCC[C@@H](C)[C@H]1CC[C@H]2[C@H](CNc3ccc(O)cc3)CCC[C@]12C	< 3	0.6	–	0.00013 (≈ 0.00035 µM)	8.9	0.0027 (≈ 0.00727 µM)	0.6	1.9	–	–	2.1	Activity [19]: 5.8%; half-life at 1 µM ([7]; microsomes): > 231 min
CC(C)CCC[C@@H](C)[C@H]1CC[C@H]2[C@H](CNc3cccc(O)c3)CCC[C@]12C	–	3.8	–	–	13	–	1.2	13	–	–	–	Activity [19]: 7.8%
